Measured values reported in ChEMBL document CHEMBL3608231, “Eremophilane Sesquiterpenes and Polyketones Produced by an Endophytic Guignardia Fungus from the Toxic Plant Gelsemium elegans” (J Nat Prod, 2015).
The source made the active and inactive calls.

Legend:
Format in all cases: functional, cell-based
HCT-8 = assay: Cytotoxicity against human HCT8 cells after 72 hrs by MTT assay
Summary of the method: (§1)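 Cells kept in RPMI 1640 with 10% FBS in 96-well plates, 24 h at 37 °C, then samples added from DMSO solution at final 10 μM. Growth assessed after 72 h by MTT (4 h at 37 °C), formazan dissolved in DMSO, absorbance at 570 nm. Camptothecin as positive control.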

HCT-116 = assay: Cytotoxicity against human HCT116 cells after 72 hrs by MTT assay; summary of the method: as §1
Bel-7402 = assay: Cytotoxicity against human Bel7402 cells after 72 hrs by MTT assay; summary of the method: as §1
BGC-823 = assay: Cytotoxicity against human BGC823 cells after 72 hrs by MTT assay; summary of the method: as §1
A549 = assay: Cytotoxicity against human A549 cells after 72 hrs by MTT assay; summary of the method: as §1
A2780 = assay: Cytotoxicity against human A2780 cells after 72 hrs by MTT assay; summary of the method: as §1

Measured: Activity

C[C@H]1CCC(=O)O[C@@H]2C(=O)c3c(O)cccc3O[C@H]21
inactive: all assays above

C=C(C)[C@H]1C[C@@]2(C)C(=CC1=O)[C@H](O)[C@H](O)C[C@@H]2C
inactive: all assays above

CC(C)=C1C[C@@]2(C)C(=CC1=O)[C@@H](O)[C@H](O)[C@H](O)[C@@H]2C
inactive: all assays above

C=C(C)[C@@H]1C[C@@]2(C)C(=CC1=O)[C@@H](O)[C@H](O)[C@H](O)[C@@H]2C
inactive: all assays above

C=C1CC[C@H]2C(C)(C)CCC[C@]2(C)[C@H]1C[C@@]12O[C@@H]1[C@H](O)C(CO)=CC2=O
inactive: all assays above

C=C(C)[C@@H]1CC[C@@]2(C)OC3=C(C[C@@H]12)C(=O)[C@@H]1C[C@@]3(O)CO1
inactive: all assays above

C=C(C)[C@@H]1C[C@@]2(C)C(=CC(=O)C[C@@H]2C)C[C@H]1O
inactive: all assays above

CC(=O)O[C@H]1[C@@H](O)CC2=CC(=O)C(O)=C[C@]2(C)[C@H]1C
inactive: all assays above

C=C(C(C)=O)C(=C\c1cccc(C)c1N)/C(=C/O)CC
inactive: all assays above
